# Screening data as filed in PubChem.
# Only some compounds are listed: those with a hit (about 3.5% of all), similar ones and a draw of the others.
# RGS4 inh: human RGS4 inhibition; actives 0.45% (n = 310,000); AID 463165; HEK293 M3R/RGS4 inducible, Fluo-4 calcium flux; active compounds read high; triggered by carbachol at its EC20; B-score at 10 µM; P49798;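 active means B-score, a plate-corrected calcium signal, over three deviations above library mean, with baseline fluorescence within five deviations of library mean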;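 further: RGS4 expression induced by doxycycline in cells with stable M3 receptor; B-score is computed from the integrated fluorescence ratio over baseline after carbachol; higher B-score means a larger calcium signal and so more RGS4 inhibition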
# Target sequence (P49798 whole entry, looked up): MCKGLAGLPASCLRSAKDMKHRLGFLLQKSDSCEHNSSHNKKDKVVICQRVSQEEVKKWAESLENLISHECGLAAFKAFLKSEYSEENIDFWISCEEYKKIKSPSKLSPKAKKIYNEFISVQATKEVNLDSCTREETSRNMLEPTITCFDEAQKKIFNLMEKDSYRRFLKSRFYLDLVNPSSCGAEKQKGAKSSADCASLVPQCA
# MrgX1 allo act: allosterically activates human MrgX1 receptor signaling; actives 0.63% (n = 310,000); B-score at 10 µM; Q96LB2; MrgX1-HEK293, Fluo-4 calcium flux, FDSS; active compounds read high;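 active means plate-corrected calcium response at least 3 library SD above typical, normal starting fluorescence, not activating the receptor alone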;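 further: compound read alongside a low EC10 to EC30 dose of BAM8-22 agonist; peak minus trough fluorescence over baseline measured at the second addition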
# Target sequence (Q96LB2 whole entry, looked up): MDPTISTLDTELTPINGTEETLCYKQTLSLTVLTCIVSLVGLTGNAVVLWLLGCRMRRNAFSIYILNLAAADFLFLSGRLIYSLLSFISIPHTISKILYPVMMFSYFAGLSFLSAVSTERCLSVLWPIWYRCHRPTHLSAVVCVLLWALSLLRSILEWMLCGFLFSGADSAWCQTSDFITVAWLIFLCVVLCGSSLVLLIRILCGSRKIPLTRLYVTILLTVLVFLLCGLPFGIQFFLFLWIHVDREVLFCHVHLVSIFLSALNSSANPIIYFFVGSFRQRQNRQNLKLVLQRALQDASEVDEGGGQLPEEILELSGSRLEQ
# MrgX1 antag: human MrgX1 receptor antagonism, primary screen; MRGX1-HEK293 calcium flux, Fluo-4, BAM8-22 antagonism; active compounds read low; B-score at 10 µM; Q96LB2; actives 1.3% (n = 310,000);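 active means calcium-response B-score plate-corrected more than 3 library SD below zero, starting fluorescence within 5 deviations, no agonist response on first addition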;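 further: peak minus trough fluorescence over baseline after final BAM8-22 challenge near maximal dose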
# MrgX1 agonist: agonists of human MrgX1 receptor | Q96LB2 | MrgX1-HEK293 cells, Fluo-4 calcium fluorescence, agonist mode; active compounds read high | B-score at 10 µM | actives 0.44% (n = 310,000) | AID 588627;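 active means calcium response B-score plate-corrected fluorescence ratio at least 3 library SD, with starting fluorescence B-score inside 5 SD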
#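 Material – MrgX1-expressing HEK293 cells · Input – 15,000 cells seeded per well · Dosing – compound as first of three additions · Times – overnight seeding, then 1 h dark dye loading · Measured by – kinetic Fluo-4 NW fluorescence of intracellular calcium · Read-out – B-scored fluorescence response ratio · Benchmarks – positive and negative control wells on each plate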
# RGS4 act: potentiators or activators of RGS4. AID 463111. HEK293 M3R/inducible RGS4, carbachol calcium flux Fluo4; active compounds read low. actives 0.92% (n = 310,000). B-score at 10 µM;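 active means B-score of the integrated calcium signal more than 4 SD below the library mean, with starting fluorescence not abnormally high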;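 further: negative B-score means reduced calcium response which marks RGS4 activation or potentiation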
#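 test system = HEK293 cells with stable M3R and inducible RGS4 | schedule = recording 10 s baseline at 1 Hz, 100 s post-agonist | technique = Fluo4-AM (2 µM) calcium-flux fluorescence, kinetic read | measure = Agonist-evoked peak-minus-minimum fluorescence over baseline, integrated ratio, B score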
# * hit, by the source's call; i = inactive; · = not tested or not shown.
SMILES,RGS4 inh,MrgX1 allo act,MrgX1 antag,MrgX1 agonist,RGS4 act
O=C1CCC([N+](=O)[O-])C(c2cc3c(cc2Cl)OCO3)N1 (configuration not stated),i,i,-4.51*,i,i
COc1ccc(C2(O)CC3CCC(C2)N3c2cc(C)nc(-c3ccccc3)n2)cc1 (configuration not stated),i,i,i,i,i
COc1cc(/C=C2\SC(=S)N(CCC(=O)Nc3cccc(O)c3)C2=O)cc(OC)c1OC,i,i,-4.62*,i,-8.07*
CC(=O)N1CC(C)Sc2ccc(S(=O)(=O)NCCc3ccc(C)cc3)cc21 (configuration not stated),i,i,i,i,i
NC(=O)SCC(=O)Nc1ccc(Cl)c(Cl)c1,·,i,i,i,·
O=C(Cc1cccc2ccccc12)Nc1ccc(Br)cc1C(=O)O,i,i,-6.3*,i,i
O=C(Cc1cccs1)Nc1ccc(-c2nnc(-c3ccccc3)o2)cc1,i,i,i,i,i
Cn1nc(-c2ccc(Cl)cc2)nc2c(=O)n(C)c(=O)nc1-2,i,i,-4.65*,i,i
O=C(NC(=S)Nc1ccccn1)c1cncc(Br)c1,i,i,i,i,i
CN(C)S(=O)(=O)N1CCC(Oc2cccc(C(=O)NCCC3=CCCCC3)c2)CC1,i,i,-4.54*,i,i
CC(C)c1ccc(NC(=O)[C@@H](C)NC(=O)[C@@H]2Cc3ccccc3CN2)cc1,i,i,i,i,-7.38*
CC(C)CN1CCN(Cc2nc3ccccc3s2)CC1CCO (configuration not stated),i,i,i,i,i
COc1cc(S(=O)(=O)N(C)C2CCCCC2)c(C)cc1C,i,·,·,·,i
CC1CCCN(C(=O)c2ccc3c(c2NCCO)C(=O)c2ccccc2C3=O)C1 (configuration not stated),i,7.97*,i,i,i
COc1ccccc1C(C(=O)NC1CCCC1)N(C(=O)c1csnn1)C1CC1 (configuration not stated),i,i,i,i,i
Cc1ccc(Cn2c(C(C)Nc3nc(-c4ccc(F)cc4)cs3)nc3cc(C(F)(F)F)ccc32)cc1 (configuration not stated),i,i,i,i,i
Cc1cc(-n2cccn2)ccc1CN1CCN(C2CCCC2)C(CCO)C1 (configuration not stated),i,i,i,i,i
Cc1cc(NC(=O)Cc2c(F)cccc2Cl)no1,i,i,i,i,i
Cc1ccccc1NC1=NCC(c2ccc([N+](=O)[O-])cc2)S1 (configuration not stated),i,i,-5.66*,i,i
CCCCN(CC)S(=O)(=O)c1ccc(C(=O)N(CCCN(C)C)c2nc3cc(C)cc(C)c3s2)cc1,i,i,i,i,-8.05*
NS(=O)(=O)c1ccc(CNC(=O)/C=C/c2cccc(Cl)c2)cc1,i,i,i,i,i
COc1cccc(C(=O)Oc2ccc3ccc(=O)oc3c2)c1,i,i,i,i,i
CCc1ccc(N2CC(C(=O)Nc3ccc(F)cc3)CC2=O)cc1 (configuration not stated),i,i,i,i,i
CC(Oc1ccc(Cl)cc1Cl)c1nc(-c2ccc(NC(=O)c3cccnc3)cc2)no1 (configuration not stated),i,i,i,i,-7.86*
O=C(c1cccs1)N1CCC(c2ccccc2)C1 (configuration not stated),i,i,i,i,i
SMILES,RGS4 inh,MrgX1 allo act,MrgX1 antag,MrgX1 agonist,RGS4 act
COCCn1nnnc1C(c1ccccc1OC)N1CCN(c2ccccc2F)CC1 (configuration not stated),i,i,i,i,i
COc1ccc(C(=O)N/N=C/c2c[nH]c3ccccc23)cc1,i,i,i,i,i
CC(=O)Nc1nnc(SCC(=O)Nc2nc(C)cs2)s1,i,i,i,i,i
Cc1ccccc1-n1nc(C(=O)c2cccs2)cc(-c2nc3ccccc3[nH]2)c1=N,i,i,i,i,i
O=C(O)Cc1sc(N/N=C\c2ccncc2)nc1-c1ccccc1,i,i,-5.8*,i,i
CCOc1cc(/C=C2/NC(=O)N(CC(=O)Nc3cccc(C)c3)C2=O)ccc1O,i,i,i,i,i
O=S(=O)(c1ccc(-c2ccon2)s1)N1CCN(c2ccncc2)CC1,i,i,i,53.1*,i
O=C(C#Cc1ccccc1)Nc1cccc(F)c1,i,i,i,i,i
Cc1ccc(OCCn2ccnc2)c([N+](=O)[O-])c1,i,10.7*,i,i,i
C=CCNC(=O)CSCc1ccc(Br)cc1,i,i,i,i,i
O=C(Nc1ccc(Cl)cc1)[C@@H]1[C@@H]2C(=O)N(c3ccc(Cl)cc3Cl)C(=O)[C@@H]2[C@H]2C=CC=NN21,i,i,-5.09*,i,i
CC(Sc1nnc2c(n1)[nH]c1ccccc12)C(=O)N(C)C1CCCCC1 (configuration not stated),i,i,-7.18*,i,i
CC(=O)NN1C(=O)/C(=C/c2ccc(Br)o2)SC1=S,i,7.05*,i,i,i
Cc1cc(C)c2c(=O)n(CC(=O)Nc3cccc(Cl)c3C)sc2n1,i,9.55*,i,i,i
Cc1cc(-c2nnc(SCC(=O)Nc3c(C)cccc3C)n2N)n[nH]1,i,i,i,i,i
CCCOc1ccc(C(=O)N/N=C/c2c[nH]c3ccc(Br)cc23)cc1,i,i,i,i,i
CCCc1cc(=O)[nH]c(SCC(=O)Nc2nc(-c3ccccc3)cs2)n1,i,i,i,i,i
CCC(C)N(CCNC(=O)CC1Oc2ccc(C)cc2NC1=O)C1CCCCC1 (configuration not stated),i,i,i,i,-7.33*
O=C1Cc2ccccc2C(=O)N1CCc1ccccc1,i,i,-5.21*,i,i
S=C(NCC1CCCO1)NC1CCCC1 (configuration not stated),i,i,i,i,i
Cc1ccc(NC(=O)[C@H](C)NC(=O)C2CCN(C(=O)[C@@H](N)CC(C)C)CC2)cc1,i,i,i,i,i
COc1ccc([N+](=O)[O-])c(S(=O)(=O)c2ccccc2)n1,i,i,-6.18*,i,i
CCOc1ccc(C2C=C(c3ccccc3)Nc3ncnn32)cc1 (configuration not stated),i,11.2*,i,i,i
